Drawing on ChEMBL document CHEMBL1156179 (J Med Chem, 2010), this text covers Ki and Ratio Ki for 25 compounds.

For test [1], the target named is Adenosine receptor A2a (Homo sapiens, UniProt P29274). Kind of test: Displacement of [3H]NECA from human cloned adenosine A2a receptor expressed in CHO cells. Format: cell-based. A digest of the protocol:
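hA2A-CHO membranes, prepared by two-step centrifugation, were incubated with 30 nM [3H]NECA, 50 μg protein and graded compound under the A1 binding conditions. Nonspecific binding with 100 μM R-PIA.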

Test [2] addresses T1, Adenosine receptor A2b (Homo sapiens, UniProt P29275).
T1 sequence (P29275 whole entry): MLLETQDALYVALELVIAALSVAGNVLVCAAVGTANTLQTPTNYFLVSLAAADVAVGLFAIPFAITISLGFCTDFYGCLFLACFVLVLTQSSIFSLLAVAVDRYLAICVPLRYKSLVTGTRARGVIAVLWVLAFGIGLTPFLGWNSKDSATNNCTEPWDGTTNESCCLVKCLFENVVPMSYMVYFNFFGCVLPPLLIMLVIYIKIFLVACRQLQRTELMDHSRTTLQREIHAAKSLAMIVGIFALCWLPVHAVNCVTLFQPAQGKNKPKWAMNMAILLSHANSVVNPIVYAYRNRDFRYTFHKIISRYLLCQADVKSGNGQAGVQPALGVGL
Kind of test: Antagonist activity at human cloned adenosine A2b receptor expressed in CHO cells assessed as inhibition of NECA-stimulated cAMP accumulation. Format: functional, cell-based. An outline of the steps:
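Membranes from CHO cells with hA2B receptor, prepared by a single 30 min spin at 54000g and resuspended in 50 mM Tris/HCl pH 7.4, used fresh. Antagonist inhibition of NECA-stimulated adenylyl cyclase gave IC50 by Hill fit; Ki from Cheng–Prusoff.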
Background: Cyclic AMP is a second messenger, typically raised through Gs and lowered through Gi signalling.

The target in test [3] is T2, Adenosine receptor A1 (Homo sapiens, UniProt P30542).
T2 sequence (P30542 whole entry): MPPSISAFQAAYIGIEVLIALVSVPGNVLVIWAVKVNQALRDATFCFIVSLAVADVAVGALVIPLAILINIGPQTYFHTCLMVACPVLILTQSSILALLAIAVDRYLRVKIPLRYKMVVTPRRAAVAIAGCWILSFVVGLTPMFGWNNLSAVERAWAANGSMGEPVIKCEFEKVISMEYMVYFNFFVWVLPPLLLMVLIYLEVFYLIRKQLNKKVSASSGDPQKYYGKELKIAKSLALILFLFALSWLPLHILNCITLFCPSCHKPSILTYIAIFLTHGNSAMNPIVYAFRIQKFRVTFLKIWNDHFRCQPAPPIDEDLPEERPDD
Kind of test: Displacement of [3H]CCPA from human cloned adenosine A1 receptor expressed in CHO cells. It counts as cell-based. An outline of the steps:
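CHO membranes with hA1 receptor, from 1000g 4 min spin then 100000g 30 min. Incubated 3 h at 25 °C with 1 nM [3H]CCPA, 0.2 U/mL adenosine deaminase, 20 μg protein in 50 mM Tris/HCl pH 7.4 and graded compound. Nonspecific binding with 1 mM theophylline.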

The target of test [4] is Adenosine receptors; A1 & A3 (Homo sapiens) (UniProt P30542+P0DMS8). Kind of test: Selectivity ratio of Ki for human adenosine A1 receptor to Ki for human adenosine A3.
Test [5] is filed under the species Homo sapiens. Nature of the test: Selectivity ratio of Ki for human adenosine A2A receptor to Ki for human adenosine A3.
Test [6] addresses T3, Adenosine receptor A3 (Homo sapiens, UniProt P0DMS8).
T3 sequence (P0DMS8 whole entry): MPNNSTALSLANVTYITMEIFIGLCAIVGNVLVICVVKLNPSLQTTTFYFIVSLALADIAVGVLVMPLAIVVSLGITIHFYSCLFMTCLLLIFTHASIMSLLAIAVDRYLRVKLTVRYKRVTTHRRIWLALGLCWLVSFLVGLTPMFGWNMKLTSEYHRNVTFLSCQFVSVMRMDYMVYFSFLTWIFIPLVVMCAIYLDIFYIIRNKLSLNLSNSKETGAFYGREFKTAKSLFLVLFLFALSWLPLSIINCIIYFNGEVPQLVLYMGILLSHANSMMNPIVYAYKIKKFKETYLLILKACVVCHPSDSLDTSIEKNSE
Kind of test: Displacement of [3H]NECA from human cloned adenosine A3 receptor expressed in CHO cells. It counts as cell-based. A general note: Displacement assays read how much labelled ligand stays bound in the presence of the test substance.

By Ki is commonly meant a measure of affinity in units of concentration, obtained from inhibition or displacement.

SMILES strings stand for the structures.

Sequence of Adenosine receptor A2a (P29274 whole entry): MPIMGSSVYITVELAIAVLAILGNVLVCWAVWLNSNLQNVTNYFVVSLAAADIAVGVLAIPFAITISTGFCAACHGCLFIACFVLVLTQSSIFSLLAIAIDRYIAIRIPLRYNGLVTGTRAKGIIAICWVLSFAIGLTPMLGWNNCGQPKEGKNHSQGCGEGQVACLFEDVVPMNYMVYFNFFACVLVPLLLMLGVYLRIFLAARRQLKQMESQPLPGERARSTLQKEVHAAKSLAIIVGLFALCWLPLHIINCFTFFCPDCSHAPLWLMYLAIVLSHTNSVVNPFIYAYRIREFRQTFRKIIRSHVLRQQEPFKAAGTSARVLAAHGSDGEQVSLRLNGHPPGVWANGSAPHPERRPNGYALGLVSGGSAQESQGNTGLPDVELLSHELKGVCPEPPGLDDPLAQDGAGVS

For `COc1ccc(-c2nc3c4cn(C)nc4nc(NC(=O)Cc4ccccc4)n3n2)cc1`, the Ki in test [1] is greater than 100000 nM; in test [2], greater than 10000 nM; in test [3], greater than 30000 nM; in test [6], 0.241 nM. Besides, the results for the Ratio Ki in test [4] and in test [5] were greater than 124000 and greater than 415000, respectively.
Take `Cn1cc2c(nc(NC(=O)c3ccccc3)n3nc(-c4ccc(Cl)cc4)nc23)n1`: the Ki in test [1] was greater than 100000 nM; in test [2], greater than 10000 nM; in test [3] it was greater than 30000 nM; in test [6], 2.82 nM. The Ratio Ki in test [4] is greater than 10600; in test [5], greater than 35500.
As to `COc1ccc(-c2nc3c4cn(C)nc4nc(NC(=O)c4ccccc4)n3n2)cc1`, the Ki in test [1] was greater than 100000 nM; in test [2], greater than 10000 nM; in test [3], greater than 30000 nM; in test [6] it was 2.1 nM. Moreover, the Ratio Ki is greater than 14300 in test [4] and greater than 47600 in test [5].
With `Nc1nc2nn(CCc3ccccc3)cc2c2nc(-c3ccc(Cl)cc3)nn12`, the Ki in test [1] was 2180 nM; in test [2], greater than 10000 nM; in test [3], 204 nM; in test [6], 79.7 nM. In addition, the Ratio Ki in test [4] was 2.56; in test [5], 27.4.
For the compound `COc1ccc(-c2nc3c4cn(C)nc4nc(N(C(=O)c4ccccc4)C(=O)c4ccccc4)n3n2)cc1`, the Ki in test [1] is greater than 10000 nM; in test [2], greater than 10000 nM; in test [3] it was greater than 10000 nM; in test [6], 6.88 nM. Besides, the Ratio Ki in test [4] and in test [5] was greater than 1450 each time.
With `Nc1nc2nn(CCc3ccccc3)cc2c2nc(-c3ccccc3)nn12`, the Ki in test [1] was 196 nM; in test [2], greater than 10000 nM; in test [3], 74.8 nM; in test [6], 76.7 nM. The values for the Ratio Ki in test [4] and in test [5] were 0.975 and 2.56, respectively.
In the case of `Cn1cc2c(nc(NC(=O)Cc3ccccc3)n3nc(-c4ccco4)nc23)n1`, the Ratio Ki in test [4] came out at 867; in test [5], 522.
Consider `Cn1cc2c(nc(NC(=O)c3ccccc3)n3nc(-c4ccc(Br)cc4)nc23)n1`, for which the Ki in test [1] was greater than 100000 nM; in test [2] it was greater than 10000 nM; in test [3], greater than 30000 nM; in test [6], 5.24 nM. For the same compound, the Ratio Ki is greater than 5730 in test [4] and greater than 19100 in test [5].
Regarding `CCn1cc2c(nc(N)n3nc(-c4ccc(Cl)cc4)nc23)n1`, the Ki in test [1] was 843 nM; in test [2], greater than 10000 nM; in test [3], 1570 nM; in test [6], 68.7 nM. Further, the Ratio Ki in test [4] is 22.9; in test [5] it was 12.3.
As to `O=C(Nc1nc2nn(CCc3ccccc3)cc2c2nc(-c3ccccc3)nn12)c1ccccc1`, the Ki in test [1] was 963 nM; in test [2], greater than 10000 nM; in test [3], 313 nM; in test [6], 23.9 nM. The Ratio Ki was 13.1 in test [4] and 40.3 in test [5].
`COc1ccc(-c2nc3c4cn(C)nc4nc(N)n3n2)cc1`: the Ki in test [1] was 1190 nM; in test [2], greater than 10000 nM; in test [3], 9730 nM; in test [6], 16.7 nM. Moreover, the Ratio Ki is 583 in test [4] and 71.3 in test [5].
For `Nc1nc2nn(CCc3ccccc3)cc2c2nc(-c3ccc(Br)cc3)nn12`, the Ki in test [1] was greater than 30000 nM; in test [2], greater than 10000 nM; in test [3], 498 nM; in test [6], 221 nM. Also, the Ratio Ki in test [4] is 2.25; in test [5], greater than 136.
In the case of `Cn1cc2c(nc(N)n3nc(-c4ccc(F)cc4)nc23)n1`, the inhibition constant Ki in test [1] was 355 nM; in test [2], greater than 10000 nM; in test [3] it was 1010 nM; in test [6], 31.4 nM. Moreover, the Ratio Ki in test [4] came out at 32.2; in test [5] it was 11.3.
Take `Cn1cc2c(nc(NC(=O)Cc3ccccc3)n3nc(-c4ccccc4)nc23)n1`: the Ki in test [1] is 778 nM; in test [2], greater than 10000 nM; in test [3], 562 nM; in test [6], 0.108 nM. Also, the values for the Ratio Ki in test [4] and in test [5] were 5200 and 7200, respectively.
As to `Cn1cc2c(nc(N)n3nc(-c4ccccc4)nc23)n1`, the Ki is 121 nM in test [1], greater than 10000 nM in test [2], 339 nM in test [3] and 75 nM in test [6]. Further, the Ratio Ki in test [4] turned out to be 4.52; in test [5], 1.61.
As for `Cn1cc2c(nc(NC(=O)c3ccccc3)n3nc(-c4ccc(F)cc4)nc23)n1`, the Ki is greater than 100000 nM in test [1], greater than 10000 nM in test [2], 2530 nM in test [3] and 3.43 nM in test [6]. Further, the Ratio Ki in test [4] was 738; in test [5], greater than 29200.
In the case of `O=C(Nc1nc2nn(CCc3ccccc3)cc2c2nc(-c3ccc(Br)cc3)nn12)c1ccccc1`, the Ki in test [1] is greater than 100000 nM; in test [2], greater than 10000 nM; in test [3], 270 nM; in test [6] it was 153 nM. For the same compound, the Ratio Ki in test [4] is 1.76; in test [5], greater than 654.
Turning to `Cn1cc2c(nc(NC(=O)Cc3ccccc3)n3nc(-c4ccc(F)cc4)nc23)n1`, the Ki in test [1] is 2540 nM; in test [2], greater than 10000 nM; in test [3], 2290 nM; in test [6], 0.201 nM. In addition, the Ratio Ki in test [4] was found to be 11400; in test [5], 12600.
As for `Cn1cc2c(nc(NC(=O)Cc3ccccc3)n3nc(-c4ccc(Cl)cc4)nc23)n1`, the Ki in test [1] was 8320 nM; in test [2], greater than 10000 nM; in test [3], 4850 nM; in test [6], 0.248 nM. The Ratio Ki in test [4] is 19600; in test [5], 33500.
With `COc1ccc(-c2nc3c4cn(CCc5ccccc5)nc4nc(N)n3n2)cc1`, the Ki in test [1] was 1400 nM; in test [2] it was greater than 10000 nM; in test [3] it was 289 nM; in test [6], 25 nM. Moreover, the Ratio Ki in test [4] is 11.6; in test [5] it was 56.
Turning to `Cn1cc2c(nc(N(C(=O)c3ccccc3)C(=O)c3ccccc3)n3nc(-c4ccc(Cl)cc4)nc23)n1`, the Ki in test [1] is greater than 10000 nM; in test [2], greater than 10000 nM; in test [3], greater than 10000 nM; in test [6] it was 6.94 nM. In addition, the Ratio Ki in test [4] and in test [5] was greater than 1440 throughout.
Regarding `Cn1cc2c(nc(N)n3nc(-c4ccco4)nc23)n1`, the Ratio Ki turned out to be 0.33 in test [4] and 0.009 in test [5].
With `Cn1cc2c(nc(N)n3nc(-c4ccc(Cl)cc4)nc23)n1`, the Ki in test [1] was 2020 nM; in test [2], greater than 10000 nM; in test [3], 4860 nM; in test [6] it was 72.4 nM. Also, the Ratio Ki is 67.1 in test [4] and 27.9 in test [5].
On to `Cn1cc2c(nc(N)n3nc(-c4ccc(Br)cc4)nc23)n1`, for which the inhibition constant Ki is 1500 nM in test [1], greater than 10000 nM in test [2], 2890 nM in test [3] and 38.6 nM in test [6]. Besides, the Ratio Ki was found to be 74.9 in test [4] and 38.9 in test [5].
On to `Cn1cc2c(nc(NC(=O)c3ccccc3)n3nc(-c4ccc([N+](=O)[O-])cc4)nc23)n1`, for which the Ki in test [1] was greater than 100000 nM; in test [2], greater than 10000 nM; in test [3], greater than 30000 nM; in test [6], 56.4 nM. Moreover, the Ratio Ki in test [4] was greater than 532; in test [5], greater than 1770.
